Assay outcomes deposited in PubChem BioAssay by several laboratories.
KLF5 inhibitor = inhibitors of KLF5 expression. 290,000 tested, 0.23% active. DLD-1 KLF5 promoter-luciferase reporter, luminescence. inhibition, % at 5 µM;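 active = inhibition above a per-plate limit of that plate's mean compound inhibition plus 3 SD, cut at about 60% in these data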;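 also: higher means less KLF5 promoter-driven luciferase light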
HIF act = HIF pathway transcriptional activation | 300,000 tested, 0.32% active | U2OS HRE-luciferase reporter, luminescence; normalized: DMSO 0%, desferrioxamine 100% | activation, % at 7.5 µM (by protocol);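 active = mean activation of at least 10% of the iron chelator positive control signal, with at least half of replicates also reaching 10%; inconclusive = mean and replicate majority disagree about reaching 10%; inactive = mean and most replicates under 10%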
T cruzi inh = T. cruzi replication inhibition; T. cruzi beta-gal in NIH3T3, luminescence, 90 h; inhibition, % (concentration not given with the values); 300,000 tested, 1.4% active;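 active = mean inhibition across valid replicates above about 55%, limit read from the data; inconclusive = mean below that limit but half or more replicates reach it; inactive = mean below it, under half of replicates reach it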;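 also: signal also drops with host cell toxicity which is not excluded here; higher percent means less beta-gal luminescence so fewer parasites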
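System: NIH/3T3 fibroblasts plus reporter T. cruzi. Medium: DMEM plus 2% FBS. Probe or stimulus: 5000 reporter trypomastigotes per well. Compound: single 50 nL compound addition per well in DMSO. Incubation: co-culture of at least 90 h after 3 h attachment. Detection: GalScreen β-gal luminescence, detergent lysis, 60 min. Evaluation: parasite load inhibition, %.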
A1 inh = inhibitors of the anti-apoptotic protein A1, read as caspase activation; caspase activation, % (concentration not given with the values); MEF A1-2A-BIM cells, Caspase-Glo 3/7 luminescence, 3 h; percent of clofoctol response, vehicle zero; 330,000 tested, 0.066% active;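 active = over half of replicate activation scores above 10%, or exactly half above 10 with the replicate mean above 10; inconclusive = replicate mean below 10 yet half the replicates above 10; inactive = over half of replicates below 10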
Beta apoptosis = blocks beta cell apoptosis; INS-1E cytokine-induced death, ATP luminescence, 48 h; percent of positive-control rescue, neutral wells zero; protection from apoptosis, % (no concentration beside the values); 300,000 tested, 0.8% active;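 active = Every replicate reaches about 75%, or at least half do and their mean reaches it too, limit read from the data; inconclusive = At least half of replicates reach the limit but their mean does not; inactive = Under half of replicates reach the limit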;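 also: higher means more ATP so stronger rescue from cytokine killing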
Of the large screens only hits and unclear results are named; the others gave an inactive call. An excerpt weighted towards active compounds, which were near 2.3% of everything screened.

COc1ccc(-c2csc3nc(-c4cccnc4)nc(N4CCC(C(N)=O)CC4)c23)cc1OC	none
CCCOc1ccc(/C=N/Nc2cc(N3CCOCC3)ncn2)c(O)c1	KLF5 inhibitor 79.3, Beta apoptosis 91.3
O=C(NCC1CCCC(CNC(=O)Nc2ccc(Cl)cn2)C1)Nc1ccc(Cl)cn1 (stereo unspecified)	T cruzi inh 60
Cc1cc(C)nc(-n2nc(C)cc2Nc2ccccc2)n1	Beta apoptosis 85
CCOC(=O)C1CCCN(C(=O)c2ccc3nc(-c4ccc(OC)c(OC)c4)c(-c4ccc(OC)c(OC)c4)nc3c2)C1 (stereo unspecified)	none (no result: Beta apoptosis)
Cc1ccc(C(C)NC(=S)NC2CCCCC2)c(C)c1 (stereo unspecified)	none
COc1ccccc1CN(C)C(=O)CSCC(=O)Nc1ccccc1F	none (no result: KLF5 inhibitor, HIF act, T cruzi inh)
Cc1ccccc1-c1ccc(Nc2ccc(N3CCOCC3)cc2)nn1	T cruzi inh 70
Nc1ncnc2c1C(c1ccccc1)c1c(ccc3ccccc13)O2 (stereo unspecified)	none (no result: KLF5 inhibitor, HIF act, T cruzi inh)
Cc1ccc(-c2cc3nc(C)cc(C)n3n2)cc1	none
O=C(N/N=C(\Cc1ncc[nH]1)c1ccccc1)c1ccccc1	HIF act 25, T cruzi inh 74
O=C(COc1ccc(/C=N/NC(=O)c2ccncc2)cc1)Nc1ccc([N+](=O)[O-])cc1	none
O=S(=O)(NC1CC(NS(=O)(=O)OCC(Cl)(Cl)Cl)C2CCCCC12)OCC(Cl)(Cl)Cl (stereo unspecified)	none
CC[C@H](C)[C@@H](C(=O)NCCCCCCCCCCC(=O)N1CCN(C(=O)OC(C)(C)C)CC1)n1cc(CCCCN=C(NC(=O)OC(C)(C)C)NC(=O)OC(C)(C)C)nn1	Beta apoptosis 112 (no result: KLF5 inhibitor, HIF act, T cruzi inh)
Cc1cccc(OCCNc2cc(N3CCN(C)CC3)ccc2[N+](=O)[O-])c1	T cruzi inh 67.3
O=C(Nc1ccccc1)c1ccccc1NS(=O)(=O)c1ccc(Cl)s1	none
O=C(CN1CCN(C(C(=O)Nc2ccc(F)cc2)c2ccccc2)CC1)NC1CC1 (stereo unspecified)	none (no result: KLF5 inhibitor, HIF act, T cruzi inh)
CCN(CC)c1ccc(N=C2C(=O)Nc3ccccc32)cc1	Beta apoptosis 87
O=C(COC(=O)CN1CCSC1=O)Nc1ccc(F)cc1Cl	none (no result: KLF5 inhibitor, HIF act, T cruzi inh)
COc1ccc(OC)c(S(=O)(=O)Nc2cccc3c(O)cccc23)c1	none (no result: KLF5 inhibitor)
COc1cnc(-c2ccccn2)nc1Oc1ccccc1Cl	none
Cc1cc(-c2onc(C)c2C(=O)Nc2ccc(C(F)(F)F)cc2)no1	none
c1ccc2c(-c3nnc4n3CCCCC4)cc(-c3ccncc3)nc2c1	none (no result: Beta apoptosis)
COc1ccc(/C=N/OCC(=O)NC(c2ccccc2)c2ccccc2)cc1OC	T cruzi inh 56.6
COCCN(C(=O)COC(=O)c1nc(Cl)ccc1Cl)c1c(N)n(Cc2ccccc2)c(=O)[nH]c1=O	none (no result: KLF5 inhibitor)
O=c1c2ccccc2[nH]c(=S)n1CCCN1CCC(Cc2ccccc2)CC1	T cruzi inh 56
Clc1ccccc1/C=N/Nc1cc(N2CCOCC2)ncn1	none
CCCCN(C(=O)Cc1coc2cc(C)c(C)cc12)c1c(N)n(Cc2ccccc2)c(=O)[nH]c1=O	none (no result: KLF5 inhibitor)
COc1ccc(C)cc1NC(=O)CN(C)C1CCCCC1	none
Cc1cc(C)n2nc(-c3ccsc3-n3c(C)ccc3C)cc2n1	T cruzi inh 55
CCOC(=O)C(Cc1ccccc1)C(=O)NCc1ccccc1 (stereo unspecified)	none
O=C(NC(=S)NC1CCCCC1)c1ccccc1[N+](=O)[O-]	none
Fc1ccccc1N=C1NN=C(c2ccccc2)CS1	Beta apoptosis 97
Cc1ccc(C)c(N2CCN(C(=O)c3ccc(Cn4c(=O)[nH]c5ccccc5c4=O)cc3)CC2)c1	T cruzi inh 65.0
CCSC1=NC2(CCCCC2)Nc2sc3c(c21)CCCC3	T cruzi inh 56
Cc1ccc(S(=O)(=O)CC(=O)Nc2ccc3nc(C)sc3c2)cc1	none
O=C(N/N=C/c1cc([N+](=O)[O-])ccc1O)c1ccc(COc2ccc3c(c2)CCC3)o1	T cruzi inh inconclusive, Beta apoptosis 105
C1=C(CCNc2ncnc3c2[nH]c2ccccc23)CCCC1	Beta apoptosis 129.9 (no result: HIF act, T cruzi inh)
CC1(C)CC(=O)C=C(c2cccs2)C1	none (no result: KLF5 inhibitor)
CCOc1cccc(-c2c(C(=O)N/N=C/c3ccc(Br)cc3)nnn2-c2nonc2N)c1	HIF act 10 (no result: Beta apoptosis)
COc1ccc(CCNC(=O)c2cccc(C(=O)NCCc3ccc(OC)cc3)n2)cc1	none (no result: KLF5 inhibitor)
CCN1CCN(Cc2ccc(NC(=O)c3ccc(C)c(NC(=O)c4c[nH]c5cc(C(F)(F)F)ccc5c4=O)c3)cc2C(F)(F)F)CC1	Beta apoptosis 99 (no result: KLF5 inhibitor)
Cc1ccc(NC(=O)CN(C)C(=O)c2cc(-c3cccs3)nn2-c2ccccc2)cc1	none (no result: KLF5 inhibitor, HIF act, T cruzi inh)
COc1ccc(NC(=O)N(C)C[C@H]2Oc3c(NC(=O)C4CC4)cccc3C(=O)N([C@H](C)CO)C[C@@H]2C)cc1	none (no result: KLF5 inhibitor, HIF act, T cruzi inh)
O=C(O)/C=C/c1ccc(S(=O)(=O)Nc2ccccc2C(=O)Nc2ccc(F)cc2)cc1	none
Cc1ccc(C)c(N=Nc2ccc(O)c3ncccc23)c1	Beta apoptosis 88
CCOC(=O)N1CCN(C(=O)/C(=C/c2ccc(N(C)C)cc2)NC(=O)c2ccccc2)CC1	none (no result: KLF5 inhibitor, HIF act, T cruzi inh)
Cc1cc(C(=O)N/N=C/c2cc(Br)cc(Br)c2OC(=O)c2cccc(F)c2)n[nH]1	T cruzi inh 65, Beta apoptosis 97
CC(=O)c1ccc(S(=O)(=O)N2CCN(C(=O)CSC(=S)N3CCCC3)CC2)cc1	none (no result: KLF5 inhibitor)
Cc1ccc(-c2c[n+](Cc3cccc(Cl)c3)c3n2CCC3)cc1	T cruzi inh 66.8 (no result: Beta apoptosis)
CCOC(=O)c1c(S(=O)(=O)N2CCN(C)CC2)c(C)n(C)c1C	none (no result: Beta apoptosis)
CCc1ccc(NC(=O)CS(=O)CC(=O)Nc2ccc(-n3cnnn3)c(C)c2)cc1 (stereo unspecified)	none (no result: Beta apoptosis)
Fc1ccc(N2CCN(C3=Nc4cccc5cccc3c45)CC2)cc1	T cruzi inh 64
CCOC(=O)N1CCN(Cc2cc(Cl)c3cccnc3c2O)CC1	Beta apoptosis 102.8
Cc1nnsc1C(=O)N1CCCC(Nc2ccc(F)c(F)c2)C1 (stereo unspecified)	none (no result: Beta apoptosis)
COc1ccc2c(/C=C/c3cc[n+](C)cc3)c[nH]c2c1	none
Cc1cccn2c(=O)nc(SCC(=O)NC3CCCC3)nc12	none (no result: KLF5 inhibitor)
Cc1c(NC(=O)C(C)OC(=O)c2sc3ccccc3c2Cl)c(=O)n(-c2ccccc2)n1C (stereo unspecified)	none (no result: Beta apoptosis)
CC1(C(=O)OCC(=O)N2c3ccccc3Sc3ccccc32)CC1(Cl)Cl (stereo unspecified)	Beta apoptosis 88.5
CCN(Cc1ccccc1)S(=O)(=O)c1ccc(C(=O)Nc2nnc(-c3ccccc3OC)o2)cc1	T cruzi inh 62.0
Nc1ccc(O)c2ccccc12	none (no result: KLF5 inhibitor)
COc1ccccc1/C=C1\SC(=S)N(CCC(=O)NC2=NCCS2)C1=O	none
Cc1ccc(S(=O)(=O)Cn2nnnc2C(CC(C)C)N2CCN(C3CCCC3)CC2)cc1 (stereo unspecified)	none
COc1cc2ccccc2cc1C(=O)Nc1ccc(Cc2ccncc2)cc1	T cruzi inh 62
